# Measured values taken from ChEMBL document CHEMBL1287671, “Design, synthesis and SAR of a novel series of benzimidazoles as potent NPY Y5 antagonists” (Bioorg Med Chem Lett, 2010).
# What was measured:
# [1] = test system: Liver microsomes; assay: Intrinsic clearance in human liver microsomes; assay type: ADME, Microsome
# In short: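 Intrinsic clearance measured in human liver microsomes; expressed as ml/min/g liver.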
# [2] = Ratio of drug level in brain to blood in rat at 0.5 mg/kg, iv after 1 hr; assay type: ADME, organism-based; set-up: dose 0.5 mg/kg, route intravenous
# In short: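 Male rats given 0.5 mg/kg iv; brain and blood levels sampled 1 h after dosing and expressed as brain/blood partition.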
Compound,CL [1] [mL/min/g],Kp at 1 h [2]
O=C1O[C@]2(CC[C@H](c3nc4ccc(OC(F)(F)F)cc4[nH]3)CC2)CN1c1ccccc1,0.5,0.6
N#Cc1ccc2nc([C@H]3CC[C@]4(CC3)CN(c3ccccn3)C(=O)O4)[nH]c2c1,15,
O=C1O[C@]2(CC[C@H](c3nc4cc(OC(F)(F)F)ccc4[nH]3)CC2)CN1c1ccccn1,0.5,0.5
O=C1OC2(CCN(c3nc4cc(-c5ccc(F)cc5)ccc4[nH]3)CC2)CN1c1ccccc1,7,
O=C(Nc1nc(-c2ccccn2)cs1)N1CCC2(CC1)CN(c1ccccc1)C(=O)O2,0.6,< 0.1
N#Cc1ccc2[nH]c([C@H]3CC[C@]4(CC3)CN(c3ccc(F)cc3)C(=O)O4)nc2c1,0.5,
N#Cc1ccc2nc([C@H]3CC[C@]4(CC3)CN(c3ccccc3)C(=O)O4)[nH]c2c1,0.5,< 0.03
O=C1O[C@]2(CC[C@H](c3nc4cc(C(F)(F)F)ccc4[nH]3)CC2)CN1c1ccccn1,0.5,
Cc1ccccc1N1C[C@]2(CC[C@@H](c3nc4ccc(OC(F)(F)F)cc4[nH]3)CC2)OC1=O,0.5,
O=C1OC2(CCN(c3nc4cc(F)ccc4[nH]3)CC2)CN1c1ccccc1,7,
O=C1O[C@]2(CC[C@H](c3nc4cc(OC(F)(F)F)ccc4[nH]3)CC2)CN1c1ccccc1F,0.5,0.8
O=C1O[C@]2(CC[C@H](c3nc4cc(OC(F)(F)F)ccc4[nH]3)CC2)CN1c1ccc(F)cc1,0.5,
O=C1OC2(CCN(c3nc4cc(Br)ccc4[nH]3)CC2)CN1c1ccccc1,2.5,
O=C1O[C@]2(CC[C@H](c3nc4ccc(OC(F)(F)F)cc4[nH]3)CC2)CN1c1ccccc1Cl,0.5,
O=C1O[C@]2(CC[C@H](c3nc4cc(C(F)(F)F)ccc4[nH]3)CC2)CN1c1ccccc1,0.5,0.3
O=C1OC2(CCN(c3nc4cc(OC(F)(F)F)ccc4[nH]3)CC2)CN1c1ccccc1,0.5,0.3
O=C1OC2(CCN(c3nc4cc(C(F)(F)F)ccc4[nH]3)CC2)CN1c1ccccc1,0.5,0.2
O=C1O[C@]2(CC[C@H](c3nc4cc(OC(F)(F)F)ccc4[nH]3)CC2)CN1c1cccnc1,0.5,
O=C1OC2(CCN(c3nc4ccccc4[nH]3)CC2)CN1c1ccccc1,9.8,
Cc1cccc(N2C[C@]3(CC[C@@H](c4nc5ccc(OC(F)(F)F)cc5[nH]4)CC3)OC2=O)n1,0.6,
O=C1O[C@]2(CC[C@H](c3nc4ccc(OC(F)(F)F)cc4[nH]3)CC2)CN1c1cccc(F)n1,0.5,
Cc1ncccc1N1C[C@]2(CC[C@@H](c3nc4ccc(OC(F)(F)F)cc4[nH]3)CC2)OC1=O,0.6,
